Active and inactive are the calls of the source. The rule behind the calls is not given here.
Legend:
[1] = biological target: T1, Dihydroorotate dehydrogenase (Plasmodium falciparum, UniProt Q54A96); experiment: Inhibition of Plasmodium falciparum DHODH after 20 mins by 2,6-dichloroindophenol-reduction based assay
T1 sequence (Q54A96 whole entry): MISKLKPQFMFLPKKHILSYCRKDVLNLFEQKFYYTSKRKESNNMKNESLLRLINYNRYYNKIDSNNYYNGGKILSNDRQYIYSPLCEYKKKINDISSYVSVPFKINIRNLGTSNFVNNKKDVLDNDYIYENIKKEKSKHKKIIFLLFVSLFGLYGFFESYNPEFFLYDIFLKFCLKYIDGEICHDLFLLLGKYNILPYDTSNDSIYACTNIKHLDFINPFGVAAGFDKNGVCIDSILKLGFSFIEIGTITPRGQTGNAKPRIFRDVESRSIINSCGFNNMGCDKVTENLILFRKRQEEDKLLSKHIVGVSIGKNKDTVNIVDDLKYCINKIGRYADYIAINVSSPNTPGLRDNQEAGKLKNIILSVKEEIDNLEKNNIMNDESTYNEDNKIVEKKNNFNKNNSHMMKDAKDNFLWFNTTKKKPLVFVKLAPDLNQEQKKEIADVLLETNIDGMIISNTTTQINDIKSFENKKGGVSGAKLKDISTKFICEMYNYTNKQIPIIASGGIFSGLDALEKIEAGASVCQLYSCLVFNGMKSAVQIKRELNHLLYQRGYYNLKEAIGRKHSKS

[2] = biological target: Dihydroorotate dehydrogenase (quinone), mitochondrial (Homo sapiens, UniProt Q02127); experiment: Inhibition of human DHODH after 20 mins by 2,6-dichloroindophenol-reduction based assay
Plasmodium falciparum [3] = experiment: Antiplasmodial activity against Plasmodium falciparum 3D7 infected in […] after 72 hrs by SYBR green assay; format: functional, organism-based; conditions: 3D7, 72 h
Plasmodium falciparum [4] = experiment: Antiplasmodial activity against Plasmodium falciparum Dd2 infected in […] after 72 hrs by SYBR green assay; format: functional, organism-based; conditions: Dd2, 72 h
[5] = Cytotoxicity against human RPTEC after 4 days by alamar blue assay; format: cell-based; conditions: RPTEC cells, read-out: LC50
Plasmodium berghei = experiment: Inhibition of Plasmodium berghei DHODH after 20 mins by 2,6-dichloroindophenol-reduction based assay
Plasmodium vivax = experiment: Inhibition of Plasmodium vivax DHODH after 20 mins by 2,6-dichloroindophenol-reduction based assay
[6] = Clearance in human liver microsomes by LC-MS/MS analysis; format: ADME, Microsome
Outline: (§1)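 Liver microsome incubation. Predicted clearance is derived from a well-stirred model corrected for microsomal and protein binding.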

[7] = Clearance in mouse liver microsomes by LC-MS/MS analysis; format: ADME, Microsome; outline: as §1
Cytochrome P450 1A2 = biological target: T2, Cytochrome P450 1A2 (Homo sapiens, UniProt P05177); experiment: Inhibition of human CYP1A2 using phenacetin as substrate after 10 mins by LC-MS/MS analysis; format: ADME
T2 sequence (P05177 whole entry): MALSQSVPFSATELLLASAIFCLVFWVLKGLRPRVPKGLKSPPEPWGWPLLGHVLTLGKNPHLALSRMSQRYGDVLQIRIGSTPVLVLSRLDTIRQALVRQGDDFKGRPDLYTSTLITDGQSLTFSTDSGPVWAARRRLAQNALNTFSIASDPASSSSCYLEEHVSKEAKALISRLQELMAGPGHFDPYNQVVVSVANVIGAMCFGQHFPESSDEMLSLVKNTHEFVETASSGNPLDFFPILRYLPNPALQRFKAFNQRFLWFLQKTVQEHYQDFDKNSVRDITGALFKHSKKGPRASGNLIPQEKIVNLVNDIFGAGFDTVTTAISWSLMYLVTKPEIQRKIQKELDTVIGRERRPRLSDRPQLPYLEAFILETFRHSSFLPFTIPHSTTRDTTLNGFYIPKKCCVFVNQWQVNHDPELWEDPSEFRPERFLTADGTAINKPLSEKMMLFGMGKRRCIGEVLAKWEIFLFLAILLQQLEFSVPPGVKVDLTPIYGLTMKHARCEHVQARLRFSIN

Cytochrome P450 2C9 = Cytochrome P450 2C9 (Homo sapiens, UniProt P11712); experiment: Inhibition of human CYP2C9 using diclofenac as substrate after 10 mins by LC-MS/MS analysis; format: ADME
Cytochrome P450 2C19 = Cytochrome P450 2C19 (Homo sapiens, UniProt P33261); experiment: Inhibition of human CYP2C19 using S-mephenytoin as substrate after 45 mins by LC-MS/MS analysis; format: ADME
Cytochrome P450 3A4 = Cytochrome P450 3A4 (Homo sapiens, UniProt P08684); experiment: Inhibition of human CYP3A4 using midazolam as substrate after 5 mins by LC-MS/MS analysis; format: ADME
Cytochrome P450 2D6 = Cytochrome P450 2D6 (Homo sapiens, UniProt P10635); experiment: Inhibition of human CYP2D6 using bufuralol as substrate after 10 mins by LC-MS/MS analysis; format: ADME
[8] = biological target: Voltage-gated inwardly rectifying potassium channel KCNH2 (Homo sapiens, UniProt Q12809); experiment: Inhibition of human ERG expressed in CHOK1 cells by whole cell voltage clamp assay; format: cell-based, CHO-K1
Sequence of Voltage-gated inwardly rectifying potassium channel KCNH2 (Q12809 whole entry): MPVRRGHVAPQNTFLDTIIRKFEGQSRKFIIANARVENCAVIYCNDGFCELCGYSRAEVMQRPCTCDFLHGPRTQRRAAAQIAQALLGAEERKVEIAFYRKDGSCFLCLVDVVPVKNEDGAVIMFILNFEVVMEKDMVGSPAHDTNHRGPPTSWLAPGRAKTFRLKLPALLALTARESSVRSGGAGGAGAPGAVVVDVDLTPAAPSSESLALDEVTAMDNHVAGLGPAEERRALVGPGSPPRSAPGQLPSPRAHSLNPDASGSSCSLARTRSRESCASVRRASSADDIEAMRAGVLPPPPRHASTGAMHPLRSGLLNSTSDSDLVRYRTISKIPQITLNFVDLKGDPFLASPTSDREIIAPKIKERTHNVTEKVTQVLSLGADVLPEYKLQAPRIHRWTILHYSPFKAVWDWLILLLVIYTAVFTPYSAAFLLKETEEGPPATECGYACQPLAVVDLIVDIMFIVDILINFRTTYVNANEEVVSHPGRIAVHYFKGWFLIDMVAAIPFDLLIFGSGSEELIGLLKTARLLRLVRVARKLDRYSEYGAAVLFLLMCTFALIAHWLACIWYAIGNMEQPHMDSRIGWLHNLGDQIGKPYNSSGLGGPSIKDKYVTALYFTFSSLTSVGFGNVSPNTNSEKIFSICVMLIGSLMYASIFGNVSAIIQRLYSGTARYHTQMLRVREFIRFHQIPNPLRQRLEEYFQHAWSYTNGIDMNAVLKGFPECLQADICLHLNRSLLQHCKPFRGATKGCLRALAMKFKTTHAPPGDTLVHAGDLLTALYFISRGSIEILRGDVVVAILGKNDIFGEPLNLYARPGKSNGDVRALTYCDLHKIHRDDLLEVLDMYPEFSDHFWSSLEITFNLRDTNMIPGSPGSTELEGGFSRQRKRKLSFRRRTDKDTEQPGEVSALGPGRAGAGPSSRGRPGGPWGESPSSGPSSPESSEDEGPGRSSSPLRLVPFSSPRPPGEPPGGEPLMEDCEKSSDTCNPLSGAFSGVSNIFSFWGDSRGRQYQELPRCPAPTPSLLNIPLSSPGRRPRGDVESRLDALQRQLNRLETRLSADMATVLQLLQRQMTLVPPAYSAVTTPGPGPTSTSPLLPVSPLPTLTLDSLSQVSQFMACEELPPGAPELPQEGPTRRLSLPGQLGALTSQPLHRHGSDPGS

Sequence of Dihydroorotate dehydrogenase (quinone), mitochondrial (Q02127 whole entry): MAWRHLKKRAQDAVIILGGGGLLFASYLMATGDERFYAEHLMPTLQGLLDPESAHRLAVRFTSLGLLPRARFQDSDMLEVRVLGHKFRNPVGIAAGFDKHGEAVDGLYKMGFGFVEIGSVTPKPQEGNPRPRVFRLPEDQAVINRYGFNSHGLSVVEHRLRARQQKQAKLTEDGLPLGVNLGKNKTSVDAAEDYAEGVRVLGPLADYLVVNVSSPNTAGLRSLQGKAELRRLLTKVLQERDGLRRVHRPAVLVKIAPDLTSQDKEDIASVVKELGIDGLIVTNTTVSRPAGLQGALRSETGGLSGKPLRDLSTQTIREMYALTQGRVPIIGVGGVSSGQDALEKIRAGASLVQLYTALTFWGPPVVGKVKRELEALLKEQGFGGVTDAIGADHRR
Sequence of Cytochrome P450 2D6 (P10635 whole entry): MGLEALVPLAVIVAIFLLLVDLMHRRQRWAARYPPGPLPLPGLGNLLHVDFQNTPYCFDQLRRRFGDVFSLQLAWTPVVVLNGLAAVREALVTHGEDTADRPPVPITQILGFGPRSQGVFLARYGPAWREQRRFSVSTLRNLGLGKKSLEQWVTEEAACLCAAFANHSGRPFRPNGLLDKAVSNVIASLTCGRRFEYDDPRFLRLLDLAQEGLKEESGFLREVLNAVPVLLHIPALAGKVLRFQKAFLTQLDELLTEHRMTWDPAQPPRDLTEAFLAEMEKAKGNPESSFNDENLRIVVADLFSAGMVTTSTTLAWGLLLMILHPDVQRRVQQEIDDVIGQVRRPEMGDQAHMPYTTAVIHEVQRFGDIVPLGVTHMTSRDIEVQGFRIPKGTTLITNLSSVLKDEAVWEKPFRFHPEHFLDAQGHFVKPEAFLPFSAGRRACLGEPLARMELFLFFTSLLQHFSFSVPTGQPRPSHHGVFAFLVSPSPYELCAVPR
Sequence of Cytochrome P450 3A4 (P08684 whole entry): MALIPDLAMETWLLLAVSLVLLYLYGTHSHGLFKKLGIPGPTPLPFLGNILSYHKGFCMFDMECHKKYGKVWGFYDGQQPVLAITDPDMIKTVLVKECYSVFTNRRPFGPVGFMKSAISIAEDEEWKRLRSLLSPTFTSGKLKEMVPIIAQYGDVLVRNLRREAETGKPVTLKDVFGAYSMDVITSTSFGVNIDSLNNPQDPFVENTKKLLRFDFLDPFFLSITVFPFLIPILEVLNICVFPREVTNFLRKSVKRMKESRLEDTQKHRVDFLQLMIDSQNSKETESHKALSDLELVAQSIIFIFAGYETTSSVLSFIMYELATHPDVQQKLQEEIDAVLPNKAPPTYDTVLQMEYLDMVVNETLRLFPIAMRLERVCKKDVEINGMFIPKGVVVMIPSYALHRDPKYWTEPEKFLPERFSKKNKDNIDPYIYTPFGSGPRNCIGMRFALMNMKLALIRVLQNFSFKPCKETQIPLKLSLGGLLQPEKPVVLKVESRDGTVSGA
Sequence of Cytochrome P450 2C19 (P33261 whole entry): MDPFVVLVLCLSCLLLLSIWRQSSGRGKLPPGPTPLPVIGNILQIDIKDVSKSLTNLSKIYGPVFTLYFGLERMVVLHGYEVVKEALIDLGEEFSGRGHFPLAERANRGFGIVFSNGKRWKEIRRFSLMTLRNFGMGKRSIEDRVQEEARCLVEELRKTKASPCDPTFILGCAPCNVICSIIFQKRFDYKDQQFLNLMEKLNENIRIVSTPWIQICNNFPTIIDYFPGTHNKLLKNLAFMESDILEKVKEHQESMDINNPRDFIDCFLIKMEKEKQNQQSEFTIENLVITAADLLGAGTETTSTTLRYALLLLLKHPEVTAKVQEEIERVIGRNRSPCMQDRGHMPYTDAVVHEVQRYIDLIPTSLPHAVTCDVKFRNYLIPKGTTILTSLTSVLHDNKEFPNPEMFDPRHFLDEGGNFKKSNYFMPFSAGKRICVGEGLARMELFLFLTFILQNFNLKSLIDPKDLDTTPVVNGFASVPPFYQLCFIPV
Sequence of Cytochrome P450 2C9 (P11712 whole entry): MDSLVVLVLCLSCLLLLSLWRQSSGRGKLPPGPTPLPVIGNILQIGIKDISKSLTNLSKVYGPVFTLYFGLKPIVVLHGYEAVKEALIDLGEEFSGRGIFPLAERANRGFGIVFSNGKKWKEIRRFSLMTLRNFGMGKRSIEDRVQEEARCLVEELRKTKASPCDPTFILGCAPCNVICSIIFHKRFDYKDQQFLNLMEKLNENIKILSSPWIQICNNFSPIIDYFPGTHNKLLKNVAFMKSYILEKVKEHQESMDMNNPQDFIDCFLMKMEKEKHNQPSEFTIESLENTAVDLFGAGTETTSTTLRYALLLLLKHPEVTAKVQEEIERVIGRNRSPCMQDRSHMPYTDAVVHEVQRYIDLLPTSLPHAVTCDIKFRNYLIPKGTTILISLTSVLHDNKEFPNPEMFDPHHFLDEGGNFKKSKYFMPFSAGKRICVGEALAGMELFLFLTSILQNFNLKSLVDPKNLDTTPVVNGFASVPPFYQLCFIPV

Compound | IC50 [1] [nM] | IC50 [2] [µM] | IC50 (Plasmodium falciparum [3]) [nM] | IC50 (Plasmodium falciparum [4]) [nM] | CC50 at 96 h [5] [µM] | inhibition (Plasmodium berghei) | inhibition (Plasmodium vivax) | CLhep predicted [6] [mL/min/kg] | CLhep predicted [7] [mL/min/kg] | IC50 (Cytochrome P450 2D6) [nM] | IC50 [8] [µM] | further results
O=C(NC1CC1)c1ccc(-n2c(C(F)(F)F)nc3ccccc32)s1 | 570 | > 30 | 830 | 1710 | > 62 | – | – | – | – | – | – | –
COc1cccc2c1nc(C)n2-c1ccc(C(=O)NC2CC2)s1 | 162 | – | 49 | 109 | – | Active | Active | 4 | > 72 | – | – | inhibition (INH) (Cytochrome P450 1A2; human, 10 min): Not Active; inhibition (INH) (Cytochrome P450 2C9; human, 10 min): Not Active; inhibition (INH) (Cytochrome P450 2C19; human, 0.75 h): Not Active; inhibition (INH) (Cytochrome P450 3A4; human, 5 min): Not Active; inhibition (INH) (Cytochrome P450 2D6; human, 10 min): Not Active; inhibition (INH) ([8]; human, cho-k1): Not Active
CCCNC(=O)c1ccc(-n2cnc3ccccc32)s1 | 700 | > 30 | 470 | 1100 | > 62 | – | – | – | – | – | – | –
Cc1nc2c(OC(F)F)cccc2n1-c1ccc(C(=O)NC2CC2)s1 | 44 | > 30 | 19 | 26 | – | Active | Active | 4 | 33 | > 10000 | 28.8 | IC50 (Cytochrome P450 1A2): > 10 µM; IC50 (Cytochrome P450 2C9): > 10 µM; IC50 (Cytochrome P450 2C19): > 10 µM; IC50 (Cytochrome P450 3A4): > 10 µM
Cc1nc2cc(OC(F)(F)F)ccc2n1-c1ccc(C(=O)NC2CC2)s1 | 22 | – | 7 | 9 | – | Active | Active | 7 | 43 | 100 | < 2.8 | –
CCCc1nc2ccccc2n1-c1ccc(C(=O)NC2CC2)s1 | 180 | 15.1 | 390 | 630 | > 62 | – | – | – | – | – | – | –

Source: ChEMBL document CHEMBL2010768, “Optimization of Potent Inhibitors of P. falciparum Dihydroorotate Dehydrogenase for the Treatment of Malaria” (ACS Med Chem Lett, 2011)
